Measurements as given in ChEMBL document CHEMBL1157936, “Synthesis of 7-benzyl-5-(piperidin-1-yl)-6,7,8,9-tetrahydro-3H-pyrazolo[3,4-c][2,7]naphthyridin-1-ylamine and its analogs as bombesin receptor subtype-3 agonists” (Bioorg Med Chem Lett, 2010).

Experiments:
[1] = target: T1, Bombesin receptor subtype-3 (Rattus norvegicus) (UniProt Q8K418); assay: Agonist activity at rat BRS3 expressed in HEK293AEQ cells after 10 mins by aequorin bioluminescence assay relative to dY-peptide; assay type: functional, cell-based; design: concentration or dose not given beside the values
T1 sequence (whole entry): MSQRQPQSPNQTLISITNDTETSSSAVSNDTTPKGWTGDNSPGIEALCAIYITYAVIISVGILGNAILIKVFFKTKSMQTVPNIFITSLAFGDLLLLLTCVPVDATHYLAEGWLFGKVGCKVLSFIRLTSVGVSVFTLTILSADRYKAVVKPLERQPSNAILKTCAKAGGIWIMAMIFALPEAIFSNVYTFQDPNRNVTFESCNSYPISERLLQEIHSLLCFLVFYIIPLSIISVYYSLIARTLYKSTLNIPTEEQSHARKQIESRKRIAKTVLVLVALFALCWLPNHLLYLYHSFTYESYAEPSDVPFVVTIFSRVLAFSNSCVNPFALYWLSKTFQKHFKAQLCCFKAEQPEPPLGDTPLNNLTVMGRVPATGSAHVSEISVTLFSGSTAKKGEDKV

[2] = target: T2, Bombesin receptor subtype-3 (Homo sapiens) (UniProt P32247); assay: Agonist activity at human BRS3 expressed in HEK293AEQ cells after 10 mins by aequorin bioluminescence assay relative to dY-peptide; assay type: functional, cell-based
T2 sequence (whole entry): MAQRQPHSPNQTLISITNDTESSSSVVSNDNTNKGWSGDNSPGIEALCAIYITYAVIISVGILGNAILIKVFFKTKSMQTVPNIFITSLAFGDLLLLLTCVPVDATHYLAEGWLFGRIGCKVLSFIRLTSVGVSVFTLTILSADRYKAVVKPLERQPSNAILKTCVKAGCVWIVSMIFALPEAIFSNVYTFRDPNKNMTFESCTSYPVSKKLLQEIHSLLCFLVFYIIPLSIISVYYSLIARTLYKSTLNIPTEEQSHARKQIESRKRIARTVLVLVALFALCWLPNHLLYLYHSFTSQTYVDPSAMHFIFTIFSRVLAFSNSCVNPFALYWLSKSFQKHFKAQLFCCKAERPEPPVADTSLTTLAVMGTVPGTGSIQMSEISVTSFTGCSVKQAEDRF

[3] = target: T3, Bombesin receptor subtype-3 (Rattus norvegicus, UniProt Q8K418); assay: Agonist activity at rat BRS3 expressed in HEK293AEQ cells after 10 mins by aequorin bioluminescence assay; assay type: functional, cell-based
T3 sequence (Q8K418 whole entry): T1 sequence (whole entry)

[4] = target: T4, Bombesin receptor subtype-3 (Homo sapiens, UniProt P32247); assay: Agonist activity at human BRS3 expressed in HEK293AEQ cells after 10 mins by aequorin bioluminescence assay; assay type: functional, cell-based
T4 sequence (P32247 whole entry): T2 sequence (whole entry)

[5] = Ratio of drug level in brain to plasma in rat at 1 mg/kg, iv after 0.25 hr; assay type: ADME, organism-based; design: dose 1 mg/kg, route intravenous; details: brain and plasma, read-out: BPR
Summary of the method: (§1)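 Rats received a single 1 mg/kg IV dose. Total drug concentration in brain and the brain/plasma ratio were measured at 0.25, 1 and 2 h post-dose.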

Rattus norvegicus [6] = assay: Antiobesity activity in deit-induced obese rat model assessed as suppression of acute food intake at 10 mg/kg, iv relative to control; assay type: functional
Summary of the method: (§2)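 Acute food intake was measured and expressed as percent suppression versus vehicle-treated rats. Melanotan-II served as the positive control.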

[7] = Bioavailability in rat; assay type: ADME, organism-based; details: in vivo
Rattus norvegicus [8] = assay: Antiobesity activity in deit-induced obese rat model assessed as suppression of acute food intake at 0.3 mg/kg, iv relative to control; assay type: functional; summary of the method: as §2
[9] = Half life in rat; assay type: ADME, organism-based; details: in vivo
[10] = Drug level in rat brain at 1 mg/kg, iv after 2 hrs; assay type: ADME, organism-based; design: dose 1 mg/kg, route intravenous; details: read-out: Drug uptake; summary of the method: as §1
[11] = Drug level in rat brain at 1 mg/kg, iv after 1 hr; assay type: ADME, organism-based; design: dose 1 mg/kg, route intravenous; details: read-out: Drug uptake; summary of the method: as §1
[12] = Drug level in rat brain at 1 mg/kg, iv after 0.25 hrs; assay type: ADME, organism-based; design: dose 1 mg/kg, route intravenous; details: read-out: Drug uptake; summary of the method: as §1
[13] = Ratio of drug level in brain to plasma in rat at 1 mg/kg, iv after 2 hrs; assay type: ADME, organism-based; design: dose 1 mg/kg, route intravenous; details: brain and plasma, read-out: BPR; summary of the method: as §1
[14] = Ratio of drug level in brain to plasma in rat at 1 mg/kg, iv after 1 hr; assay type: ADME, organism-based; design: dose 1 mg/kg, route intravenous; details: brain and plasma, read-out: BPR; summary of the method: as §1
[15] = Clearance in rat; assay type: ADME, organism-based; details: in vivo

Activity [1] [%]	Activity [2] [%]	EC50 [3] [µM]	EC50 [4] [µM]	Structure (SMILES)	also measured
51	3.7	10	10	Nc1n[nH]c2nc(N3CCCCCCC3)c3c(c12)CCN(Cc1ccccc1)C3	–
96	6.8	0.854	10	CC1CCN(c2nc3[nH]nc(N)c3c3c2CN(Cc2ccccc2)CC3)CC1	–
91	22	1.06	10	CC(C)(C)CN1CCc2c(c(N3CCCCC3)nc3[nH]nc(N)c23)C1	–
55	1.8	7.65	10	CC(C)Nc1nc2[nH]nc(N)c2c2c1CN(Cc1ccccc1)CC2	–
–	–	> 10	> 10	Nc1n[nH]c2nc(N3CCCCC3)c3c(c12)CCN(C(=O)c1ccc(F)cc1)C3	–
50	1	10	10	Nc1n[nH]c2nc(NC3CCCCC3)c3c(c12)CCN(Cc1ccccc1)C3	–
82	1.3	3.56	10	Nc1n[nH]c2nc(N3CCOCC3)c3c(c12)CCN(Cc1ccccc1)C3	–
94	1.6	0.402	10	Nc1n[nH]c2nc(N3CCCCC3)c3c(c12)CCN(Cc1ccc2c(c1)OCO2)C3	–
8	0.55	10	10	COc1ccc(CN2CCc3c(c(N4CCCCC4)nc4[nH]nc(N)c34)C2)cc1	–
100	9	1.44	10	Nc1n[nH]c2nc(N3CCCCCC3)c3c(c12)CCN(Cc1ccccc1)C3	–
94	29	0.68	4.15	CC(C)(C)CNc1n[nH]c2nc(N3CCCCC3)c3c(c12)CCN(Cc1ccccc1)C3	–
121	67	0.342	5.57	Nc1n[nH]c2nc(N3CCCCC3)c3c(c12)CCN(Cc1ccccc1Cl)C3	–
60	1.5	10	10	Nc1n[nH]c2nc(Nc3ccccc3)c3c(c12)CCN(Cc1ccccc1)C3	–
93	52	0.433	1.23	CC(C)(C)CC(=O)Nc1n[nH]c2nc(N3CCCCC3)c3c(c12)CCN(Cc1ccccc1)C3	–
31	0.1	10	10	Nc1n[nH]c2nc(N3CCNCC3)c3c(c12)CCN(Cc1ccccc1)C3	–
94	46	0.346	6.78	Nc1n[nH]c2nc(N3CCCCC3)c3c(c12)CCN(Cc1ccccn1)C3	–
105	53	0.471	10	CCNc1n[nH]c2nc(N3CCCCC3)c3c(c12)CCN(Cc1ccccc1)C3	–
61	10	10	10	CC(C)CN1CCc2c(c(N3CCCCC3)nc3[nH]nc(N)c23)C1	–
102	37	0.099	4.76	CC(C)C(=O)Nc1n[nH]c2nc(N3CCCCC3)c3c(c12)CCN(Cc1ccccc1)C3	–

Further lines, the compound ahead of its results:

Structure (SMILES)	Activity [1] [%]	Activity [2] [%]	EC50 [3] [µM]	EC50 [4] [µM]	also measured
CN(C)c1nc2[nH]nc(N)c2c2c1CN(Cc1ccccc1)CC2	59	0.9	8.95	10	–
O=C(Nc1n[nH]c2nc(N3CCCCC3)c3c(c12)CCN(Cc1ccccc1)C3)C1CCCC1	99	61	0.413	0.704	–
CCC(=O)Nc1n[nH]c2nc(N3CCCCC3)c3c(c12)CCN(Cc1ccccc1)C3	103	19	0.123	3.47	–
Nc1n[nH]c2nc(N3CCCCC3)c3c(c12)CCN(CC1CCCCC1)C3	49	12	10	10	–
Nc1n[nH]c2nc(N3CCCCC3)c3c(c12)CCN(Cc1ccccc1)C3	105	60	0.38	4.52	Kp at 0.25 h [5]: 4.4; Activity (Rattus norvegicus [6]): 31.6%; bioavailability [7]: 5.7%; Activity (Rattus norvegicus [8]): 43.6%; half-life [9]: 43.8 min; concentration at 2 h [10]: 140 nM; concentration at 1 h [11]: 390 nM; concentration at 0.25 h [12]: 1210 nM; Kp at 2 h [13]: 3.4; Kp at 1 h [14]: 3.2; clearance [15]: 45 mL/min/kg
Nc1n[nH]c2nc(N3CCCCC3)c3c(c12)CCN(CCc1ccccc1)C3	51	3.3	7.91	10	–
Nc1n[nH]c2nc(N3CCC(F)CC3)c3c(c12)CCN(Cc1ccccc1)C3	96	10	0.481	10	–
Nc1n[nH]c2nc(N3CCCCC3)c3c(c12)CCNC3	15	0.3	> 10	> 10	–
CC(=O)Nc1n[nH]c2nc(N3CCCCC3)c3c(c12)CCN(Cc1ccccc1)C3	94	31	0.129	3.16	–
CC(=O)n1nc(N)c2c3c(c(N4CCCCC4)nc21)CN(Cc1ccccc1)CC3	108	20	0.759	10	–
Nc1n[nH]c2nc(N3CCCC3)c3c(c12)CCN(Cc1ccccc1)C3	99	12	0.965	10	–
Nc1n[nH]c2nc(N3CCCCC3)c3c(c12)CCN(Cc1ccc(F)cc1)C3	64	1.7	3.86	10	–
CN1CCN(c2nc3[nH]nc(N)c3c3c2CN(Cc2ccccc2)CC3)CC1	21	0.2	10	10	–
CC(C)(C)C(=O)Nc1n[nH]c2nc(N3CCCCC3)c3c(c12)CCN(Cc1ccccc1)C3	105	37	0.063	1.54	–
CCC(C)(C)C(=O)Nc1n[nH]c2nc(N3CCCCC3)c3c(c12)CCN(Cc1ccccc1)C3	96	78	0.212	0.543	–
Nc1n[nH]c2nc(N3CCCCC3)c3c(c12)CCN(Cc1cccc(C(F)(F)F)c1)C3	38	0.3	10	10	–
Cn1nc(N)c2c3c(c(N4CCCCC4)nc21)CN(Cc1ccccc1)CC3	73	7.6	6.06	10	–
